High-throughput results as filed in PubChem BioAssay.
PKA inh: PKA (human) kinase inhibition | P17612 | PKA Kemptide phosphorylation, Kinase-Glo ATP luminescence | hit rate 0.1% among 65,000 | AID 524 | inhibition, % at 6 µM;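 active means inhibition above the screen-wide mean inhibition plus 3 SD, cut at about 21% in these data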
MMP13 inh: inhibitors of human MMP13. P45452. MMP-13 fTHP FRET cleavage, Mca fluorescence. inhibition, % at 4 µM. hit rate 0.07% among 65,000. AID 570;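 active means inhibition above the mean of compound-free control plate wells plus 3 SD, cut at about 14% in these data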;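 further: 0% = DMSO wells and 100% = wells with reference MMP-13 inhibitor after basal subtraction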
ROCK2 blocker: inhibitors of human Rho kinase 2 | AID 604 | purified ROCK2, Kinase-Glo ATP depletion luminescence | O75116 | hit rate 0.35% among 60,000 | inhibition, % at 6 µM;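 active means inhibition above the screen-wide mean inhibition plus 3 SD, cut at about 18% in these data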;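 further: plate controls were DMSO wells for no effect and Y-27632 control wells after no-enzyme background subtraction for full effect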
S1P1 ag pot: agonists and agonism potentiators of human S1P1 receptor | P21453 | S1P1 CRE-bla cells, forskolin, beta-lactamase FRET, potentiator mode; S1P1 agonist co-added at EC20, 2 nM; 100% = saturating reference agonist, 0% = basal | activation, % at 9.5 µM | hit rate 0.57% among 56,000;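 active means activation above a cutoff set at the mean activation of all tested compounds plus 3 SD, cut at about 54% in these data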;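 further: forskolin at 4 µM as EC80 and the EC20 agonist is SEW2871; 100% = SEW2871 at its EC100 plus forskolin at EC80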
JNK3 blocker: inhibitors of human JNK3 kinase; P53779; hit rate 0.61% among 60,000; AID 746; inhibition, % at 8 µM; purified JNK3 kinase activity, HTS; in the data active means inhibition above about 17%;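 further: 0% = DMSO and 100% = reference inhibitor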
Target sequence (P53779 whole entry, looked up): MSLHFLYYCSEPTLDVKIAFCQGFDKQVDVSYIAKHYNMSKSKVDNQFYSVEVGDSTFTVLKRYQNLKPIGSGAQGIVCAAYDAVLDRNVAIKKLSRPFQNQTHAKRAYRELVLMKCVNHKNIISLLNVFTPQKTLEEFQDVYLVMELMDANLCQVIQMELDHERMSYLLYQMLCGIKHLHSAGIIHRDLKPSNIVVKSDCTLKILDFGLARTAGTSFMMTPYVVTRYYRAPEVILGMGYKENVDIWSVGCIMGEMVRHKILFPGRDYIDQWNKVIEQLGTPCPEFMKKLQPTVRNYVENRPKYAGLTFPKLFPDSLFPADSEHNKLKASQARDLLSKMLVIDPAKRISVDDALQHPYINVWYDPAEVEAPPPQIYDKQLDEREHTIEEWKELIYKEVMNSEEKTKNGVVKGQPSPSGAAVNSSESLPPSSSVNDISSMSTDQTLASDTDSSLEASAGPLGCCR
S1P3 agonist: S1P3 (human) receptor agonism. Q99500. S1P3 NFAT-BLA reporter cells, FRET ratio; relative to 1 µM S1P, basal subtracted. activation, % at 4.5 µM. hit rate 0.1% among 60,000. AID 373;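 active means activation above the screen-wide mean plus 3 SD, cut at about 4.5% in these data, passing the limit was not always enough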
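Assay system: stable CHO line with human S1P3, Gα16, NFAT-BLA reporter; Detection: FRET β-lactamase substrate fluorescence, excitation 405 nm, 460/535 nm emission ratio, background-subtracted; Read-out: percent activation versus median 1 µM S1P response, basal-subtracted, per plate; Incubation: cells plated overnight, compound 4 h 37 °C, substrate 2 h RT.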
* hit, by the source's call; i = inactive; . = no result given. Compounds with a hit are over-represented: about 1.2% of the library has one in this group of screens.

SMILES	PKA inh	MMP13 inh	ROCK2 blocker	S1P1 ag pot	JNK3 blocker	S1P3 agonist
Cn1c(SCC(=O)Nc2ccc(N3CCOCC3)c(Cl)c2)nnc1-c1ccccc1	5	4	2	89*	-3	-1
O=C(NCCC1=CCCCC1)C1COc2ccccc2O1 (configuration not stated)	6	-3	4	12	0	2
Cn1c(=O)c2c(nc(N3CCOCC3)n2CCSc2nc3ccccc3s2)n(C)c1=O	-9	2	-1	-4	-3	-1
O=C(Nc1cccc(-c2nc3ccccc3[nH]2)c1)c1cccc(NC(=O)c2ccco2)c1	9	2	13	3	19*	0
CN1C(=O)CSc2ccc(NC(=O)NCc3cccnc3)cc21	0	4	58*	-14	5	0
CC(C)CCN1CC(C(=O)N2CCN(c3ccc(F)cc3)CC2)CC1=O (configuration not stated)	3	3	129*	-16	-1	-1
O=C(NS(=O)(=O)c1ccc2c(c1)OCCO2)c1ccccc1	4	-1	.	.	.	.
Cc1ccccc1NC(=O)c1nc[nH]c1C(=O)NCc1ccccc1	-2	0	-1	-11	21*	-1
COc1ccc(-c2[nH]ncc2-c2ccc3c(c2)OCCO3)c(O)c1	4	-5	-2	91*	-8	-1
Cc1nn(-c2nc3ccccc3s2)c(N)c1-c1ccc(Cl)cc1	2	4	5	.	4	0
NC(=O)c1oc2ccccc2c1NC(=O)c1nc2ccccc2s1	6	5	-1	2	0	-2
CC(C)=CCSc1nnc([C@@H](NC(=O)OC(C)(C)C)C(C)C)o1	-10	4	-12	-7	-2	1
Cn1c(=O)c2c(nc(CN3CCN(C(=O)c4ccco4)CC3)n2CCc2ccccc2)n(C)c1=O	8	7	6	-10	-4	0
COc1ccc(CC(=O)Nc2ccc(-c3noc(-c4cccc(OC)c4)n3)cc2)cc1	2	0	6	-2	-10	0
O=C(CSc1ncn[nH]1)NCCOc1ccccc1	8	0	3	-34	1	-2
Cc1oc(-c2ccccc2)nc1Cn1cccc1C1=NC(c2ccccc2)CO1 (configuration not stated)	7	2	3	104*	8	-1
Cc1cc(C(=O)CSc2nnnn2C)c(C)n1-c1cccc(F)c1	5	1	-4	93*	-3	3
COc1ccc(-c2nc(-c3cccc(C(F)(F)F)c3)no2)cc1OC	-6	-3	0	75*	-6	-2
O=C(NC(=Nc1ccccc1)N1CCOCC1)Nc1ccccc1	7	16*	5	-1	-2	0
O=C(NCc1ccco1)c1ccc2nc3sc4c(c3c(=O)n2c1)CCCC4	10	-43	8	-13	4	-2
Cc1ccc2nc(SCCC#N)nc(C)c2c1	7	1	0	-18	-3	0
CCN1CCc2c(sc(NC(=O)c3ccc(S(=O)(=O)N4CCOCC4)cc3)c2C(N)=O)C1	3	2	1	-22	5	4
CC1(C(=O)O)CCC(C(=O)N2CCOCC2)C1(C)C (configuration not stated)	3	1	6	-14	2	-1
Nc1nonc1-c1nc2ccccc2[nH]1	19	2	61*	.	1	-1
COC(=O)Nc1nc2ccc(C(=O)c3ccccc3)cc2[nH]1	-9	6	-4	13	21*	-6
SMILES	PKA inh	MMP13 inh	ROCK2 blocker	S1P1 ag pot	JNK3 blocker	S1P3 agonist
Fc1ccccc1Cn1nnc2c(-n3ccnc3)ncnc21	24*	1	27*	-16	6	-1
CCN(CC)c1ccc2cc(C(=O)Nc3ccccn3)c(=O)oc2c1	0	-7	-10	-1	-15	-1
C=CCNc1ncnc2ccccc12	11	4	8	-21	3	0
COc1ccc(-n2nnnc2SCC(=O)Nc2nnc(C)s2)cc1OC	-6	8	-6	-18	4	0
c1cc2[nH]snc2c2nc(C3CC3)nc12	18	-7	7	51	12	-1
Cc1ccc(C(=O)OCc2cc3ccccc3[nH]c2=O)cc1	1	-6	-7	6	28*	-1
COc1ccccc1-c1noc(-c2ccccc2)n1	-7	5	-4	25	2	0
